Data: ChEMBL document CHEMBL1133606, “2-Carbomethoxy-3-aryl-8-bicyclo[3.2.1]octanes: potent non-nitrogen inhibitors of monoamine transporters” (J Med Chem, 2000)

Columns and labels:
[1] = target: Sodium-dependent serotonin transporter (Homo sapiens, UniProt P31645); assay: Inhibition of [3H]citalopram binding to the serotonin transporter in cynomolgus (macaca fascicularis) monkey caudate putamen.; assay type: tissue-based, Cercopithecidae; details: target entry is the homologue from another species
Chain of Sodium-dependent serotonin transporter (P31645 whole entry): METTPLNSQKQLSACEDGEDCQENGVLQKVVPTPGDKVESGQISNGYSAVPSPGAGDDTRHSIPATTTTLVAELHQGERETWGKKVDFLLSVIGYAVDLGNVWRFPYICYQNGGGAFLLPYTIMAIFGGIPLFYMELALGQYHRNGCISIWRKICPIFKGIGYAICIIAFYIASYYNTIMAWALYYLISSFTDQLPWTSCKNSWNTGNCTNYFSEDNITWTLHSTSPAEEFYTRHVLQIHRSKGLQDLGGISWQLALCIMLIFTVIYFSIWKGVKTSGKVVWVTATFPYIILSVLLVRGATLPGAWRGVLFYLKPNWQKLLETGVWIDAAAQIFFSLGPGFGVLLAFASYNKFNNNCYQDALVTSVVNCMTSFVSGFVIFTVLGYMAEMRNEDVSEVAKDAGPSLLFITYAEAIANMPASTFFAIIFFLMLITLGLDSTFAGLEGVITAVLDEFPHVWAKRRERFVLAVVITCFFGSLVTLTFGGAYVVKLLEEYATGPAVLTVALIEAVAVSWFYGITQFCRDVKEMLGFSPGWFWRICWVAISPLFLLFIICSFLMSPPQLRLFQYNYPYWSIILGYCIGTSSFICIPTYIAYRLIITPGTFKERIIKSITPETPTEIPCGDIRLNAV
In short: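 Caudate-putamen membranes at 4 mg original wet tissue/mL final, competition vs 1 nM [3H]citalopram in 50 mM Tris·HCl pH 7.4 with 100 mM NaCl, 7–14 drug concentrations, 2 h at 0–4 °C. Filtration on 0.1% polyethyleneimine-presoaked filters, scintillation counting with cpm converted to dpm. Nonspecific binding with 1 μM fluoxetine. IC50 by EBDA, mean of triplicate experiments.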

[2] = target: Monoamine transporters; serotonin & dopamine (UniProt P31645+Q01959); assay: Selectivity, ratio of binding to serotonin transporter (SERT) and dopamine transporter (DAT); assay type: protein assay; details: Cercopithecidae
Chain of Monoamine transporters; serotonin & dopamine (P31645 whole entry, looked up): as the sequence (P31645 whole entry) above
Chain of Monoamine transporters; serotonin & dopamine (Q01959 whole entry, looked up): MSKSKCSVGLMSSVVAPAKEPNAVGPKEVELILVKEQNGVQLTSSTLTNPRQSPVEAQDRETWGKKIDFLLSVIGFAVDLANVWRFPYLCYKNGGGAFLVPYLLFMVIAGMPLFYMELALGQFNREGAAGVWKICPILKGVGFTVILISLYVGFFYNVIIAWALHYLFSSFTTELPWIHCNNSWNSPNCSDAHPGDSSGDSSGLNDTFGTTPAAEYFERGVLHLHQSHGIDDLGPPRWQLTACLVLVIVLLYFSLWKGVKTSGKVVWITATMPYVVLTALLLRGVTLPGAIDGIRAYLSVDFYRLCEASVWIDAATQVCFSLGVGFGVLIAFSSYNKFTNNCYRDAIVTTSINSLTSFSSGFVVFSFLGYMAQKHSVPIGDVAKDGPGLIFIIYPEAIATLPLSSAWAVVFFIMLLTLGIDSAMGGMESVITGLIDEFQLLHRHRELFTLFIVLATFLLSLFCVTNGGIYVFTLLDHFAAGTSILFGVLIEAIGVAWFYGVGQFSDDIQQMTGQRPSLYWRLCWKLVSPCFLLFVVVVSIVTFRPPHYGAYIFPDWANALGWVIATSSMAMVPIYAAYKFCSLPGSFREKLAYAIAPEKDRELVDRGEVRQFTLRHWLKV
In short: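 Ratio computed as IC50 at SERT ([3H]citalopram binding) divided by IC50 at DAT ([3H]WIN 35,428 binding), both measured in caudate-putamen membranes.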

Compound | IC50 [1] | Selectivity [2] | IC50 ([1]; read-out: IC50) [nM]
COC(=O)C1=C(c2ccccc2)CC2CCC1N2C (stereo unspecified) | Not Active |  | 
COC(=O)[C@H]1C2CCC(C2)C[C@@H]1c1ccc2ccccc2c1 (stereo in doubt; 8b) [listing 1 of 2 here] |  | 67 | 
COC(=O)C1C(c2ccc(Cl)c(Cl)c2)CC2CCC1N2C (stereo in doubt; 13a) [listing 1 of 2 here] | 358 nM |  | 
COC(=O)[C@H]1C2CCC(C2)C[C@@H]1c1ccc2ccccc2c1 (stereo in doubt; 9b) [listing 1 of 2 here] |  | 4 | 
COC(=O)c1ccccc1-c1ccc2ccccc2c1 | 10000 nM | 69 | 
COC(=O)C1C(c2ccc(Cl)c(Cl)c2)CC2CCC1N2C (stereo in doubt; 12a) [listing 1 of 2 here] |  | 2 | 
COC(=O)C1C2CCC(C2)CC1c1ccccc1 (stereo unspecified) |  | 25 | > 20000
COC(=O)C1=C(c2ccc(F)cc2)CC2CCC1N2C (stereo unspecified) |  | 20 | 7990
COC(=O)c1ccccc1C(=O)OC [DIMETHYL PHTHALATE] |  |  | > 100000
COC(=O)C1=C(c2ccc(F)cc2)CC2CCC1C2 (stereo unspecified) | 35400 nM | 91 | 
COC(=O)C1C(c2ccc(Cl)c(Cl)c2)CC2CCC1N2C (stereo in doubt; 12a) [listing 2 of 2 here] | 2 nM |  | 
COC(=O)[C@H]1C(c2ccc3ccccc3c2)CC2CCC1N2C (stereo partly specified) | 5.95 nM | 10 | 
COC(=O)C1=C(c2ccc(Cl)c(Cl)c2)CC2CCC1N2C (stereo unspecified) |  | 723 | 
COC(=O)[C@H]1C2CCC(C2)C[C@@H]1c1ccc(Cl)c(Cl)c1 (stereo in doubt; 7a) [listing 1 of 2 here] | 33 nM |  | 
COC(=O)[C@H]1C2CCC(C2)C[C@@H]1c1ccc2ccccc2c1 (stereo in doubt; 9b) [listing 2 of 2 here] | 64 nM |  | 
COC(=O)[C@H]1C2CCC(C2)C[C@@H]1c1ccc2ccccc2c1 (stereo in doubt; 8b) [listing 2 of 2 here] | 807 nM |  | 
COC(=O)c1ccccc1-c1ccc(F)cc1 |  | 2 | 33000

Compound | IC50 [1] | Selectivity [2] | IC50 ([1]; read-out: IC50) [nM]
COC(=O)c1ccccc1-c1ccc(Cl)cc1 |  | 68 | 46000
COC(=O)C1=C(c2ccc(Cl)c(Cl)c2)CC2CCC1C2 (stereo unspecified) |  | 726 | 
COC(=O)[C@@H]1C2CCC(C2)CC1c1ccc2ccccc2c1 (stereo partly specified) | 106 nM | 4 | 
COC(=O)C1C(c2ccc3ccccc3c2)CC2CCC1N2C (stereo unspecified) | 2.19 nM | 4 | 
COC(=O)c1ccccc1-c1ccccc1 |  |  | > 70000
COC(=O)C1=C(c2ccccc2)CC2CCC1C2 (stereo unspecified) |  |  | > 10000
COC(=O)C1C(c2ccc(Cl)c(Cl)c2)CC2CCC1N2C (stereo in doubt; 13a) [listing 2 of 2 here] |  | 179 | 
COC(=O)[C@H]1C2CCC(C2)C[C@@H]1c1ccc(Cl)c(Cl)c1 (stereo in doubt; 9a) [listing 1 of 2 here] |  | 14 | 
COC(=O)[C@@H]1C2CCC(C2)C[C@@H]1c1ccc2ccccc2c1 (stereo partly specified) | 60 nM | 2 | 
COC(=O)C1=C(c2ccc3ccccc3c2)CC2CCC1C2 (stereo unspecified) | 1310 nM | 119 | 
COC(=O)[C@@H]1C2CCC(C2)C[C@@H]1c1ccc(Cl)c(Cl)c1 (stereo partly specified) | 650 nM | 46 | 
COC(=O)[C@H]1C2CCC(C2)C[C@@H]1c1ccc(Cl)c(Cl)c1 (stereo in doubt; 9a) [listing 2 of 2 here] | 180 nM |  | 
COC(=O)[C@H]1C2CCC(C2)C[C@@H]1c1ccc(Cl)c(Cl)c1 (stereo in doubt; 7a) [listing 2 of 2 here] |  | 3 | 
COC(=O)[C@H]1[C@@H](c2ccc(F)cc2)C[C@H]2CC[C@H]1N2C (stereo in doubt; 13c) | 12200 nM |  | 
COC(=O)C1=C(c2ccc3ccccc3c2)CC2CCC1N2C (stereo unspecified) |  | 38 | 109
COC(=O)C1C(c2ccc(Cl)c(Cl)c2)CC2CCC1N2C (stereo in doubt; 14a) |  | 68 | 
